# Laboratory results reported in ChEMBL document CHEMBL1130342, “Synthesis and evaluation of 2-(arylamino)imidazoles as alpha 2-adrenergic agonists” (J Med Chem, 1997).
# Assays:
# [1] = target: T1, Alpha-2C adrenergic receptor (Homo sapiens, UniProt P18825); assay: Effective concentration at Alpha-2C adrenergic receptor from CHO-C4 cells; format: functional, cell-based
# T1 sequence (P18825 whole entry): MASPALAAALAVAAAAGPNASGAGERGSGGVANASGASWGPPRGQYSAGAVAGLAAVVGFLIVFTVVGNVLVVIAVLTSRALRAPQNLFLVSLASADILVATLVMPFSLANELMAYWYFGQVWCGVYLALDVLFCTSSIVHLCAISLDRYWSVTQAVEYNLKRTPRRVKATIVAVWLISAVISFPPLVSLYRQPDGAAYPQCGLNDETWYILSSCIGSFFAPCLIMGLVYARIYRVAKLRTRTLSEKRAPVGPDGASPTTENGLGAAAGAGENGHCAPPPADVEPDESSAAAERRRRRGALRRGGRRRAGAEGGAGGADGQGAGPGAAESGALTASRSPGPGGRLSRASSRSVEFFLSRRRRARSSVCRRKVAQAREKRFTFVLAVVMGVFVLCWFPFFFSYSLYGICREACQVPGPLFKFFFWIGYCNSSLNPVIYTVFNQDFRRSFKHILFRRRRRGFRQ
# Method in brief: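 Functional agonist assay in CHO cells expressing the human α2C-adrenoceptor (CHO-C4). Responses were read on a Cytosensor microphysiometer.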
# [2] = target: T2, Adrenergic receptor alpha-1 (Homo sapiens, UniProt P35348+P25100+P35368); assay: Displacement of prazosin from Alpha-1 adrenergic receptors of human cerebral cortex homogenate; format: tissue-based
# T2 sequence (P35348 whole entry): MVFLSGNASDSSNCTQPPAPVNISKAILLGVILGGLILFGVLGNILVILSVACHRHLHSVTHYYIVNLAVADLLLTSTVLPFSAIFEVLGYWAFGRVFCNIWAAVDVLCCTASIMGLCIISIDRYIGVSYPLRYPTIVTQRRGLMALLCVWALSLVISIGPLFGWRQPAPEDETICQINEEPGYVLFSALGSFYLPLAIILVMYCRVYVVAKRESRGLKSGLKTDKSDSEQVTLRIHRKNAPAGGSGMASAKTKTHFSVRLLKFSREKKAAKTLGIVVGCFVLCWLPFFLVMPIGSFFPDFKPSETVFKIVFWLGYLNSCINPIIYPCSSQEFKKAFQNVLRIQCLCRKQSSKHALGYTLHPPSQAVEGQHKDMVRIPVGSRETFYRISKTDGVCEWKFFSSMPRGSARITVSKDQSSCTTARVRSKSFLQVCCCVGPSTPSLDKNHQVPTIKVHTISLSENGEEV
# T2 sequence (P25100 whole entry): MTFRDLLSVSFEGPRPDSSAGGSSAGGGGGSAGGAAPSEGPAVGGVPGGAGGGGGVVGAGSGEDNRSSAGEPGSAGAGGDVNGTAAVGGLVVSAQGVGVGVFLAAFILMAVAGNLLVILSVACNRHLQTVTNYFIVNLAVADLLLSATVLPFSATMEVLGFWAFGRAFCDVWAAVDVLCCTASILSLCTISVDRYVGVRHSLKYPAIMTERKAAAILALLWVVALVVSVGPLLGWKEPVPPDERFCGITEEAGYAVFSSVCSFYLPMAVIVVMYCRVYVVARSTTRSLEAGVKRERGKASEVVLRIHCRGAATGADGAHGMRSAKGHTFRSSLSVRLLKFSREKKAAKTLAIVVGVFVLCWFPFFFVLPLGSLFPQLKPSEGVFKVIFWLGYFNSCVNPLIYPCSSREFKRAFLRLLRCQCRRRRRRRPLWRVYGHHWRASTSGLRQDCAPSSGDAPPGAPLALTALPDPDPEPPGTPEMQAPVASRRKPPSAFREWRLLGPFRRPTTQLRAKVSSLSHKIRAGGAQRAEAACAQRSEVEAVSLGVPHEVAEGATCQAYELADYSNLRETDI
# T2 sequence (P35368 whole entry): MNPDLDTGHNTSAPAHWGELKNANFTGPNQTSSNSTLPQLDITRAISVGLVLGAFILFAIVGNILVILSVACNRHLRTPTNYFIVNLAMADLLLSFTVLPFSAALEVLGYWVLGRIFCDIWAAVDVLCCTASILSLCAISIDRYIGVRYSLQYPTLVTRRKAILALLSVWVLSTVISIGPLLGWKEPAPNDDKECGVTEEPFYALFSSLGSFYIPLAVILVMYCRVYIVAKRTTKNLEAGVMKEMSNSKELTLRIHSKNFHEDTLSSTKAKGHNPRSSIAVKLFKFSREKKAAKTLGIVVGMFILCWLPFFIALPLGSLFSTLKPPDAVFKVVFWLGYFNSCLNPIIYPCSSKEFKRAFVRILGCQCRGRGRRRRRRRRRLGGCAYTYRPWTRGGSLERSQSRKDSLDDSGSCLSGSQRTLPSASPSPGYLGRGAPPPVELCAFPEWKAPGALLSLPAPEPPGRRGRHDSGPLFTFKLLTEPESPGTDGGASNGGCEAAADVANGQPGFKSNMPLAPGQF
# Method in brief: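 Membranes from human cerebral cortex, giving a mixed α1 subtype population; affinity from competition against radiolabeled prazosin; nonlinear least-squares curve fitting; at least three separate determinations.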
# [3] = target: T3, Alpha-2A adrenergic receptor (Homo sapiens, UniProt P08913); assay: Effective concentration at Alpha-2A adrenergic receptor from CHO-C10 cells; format: functional, cell-based
# T3 sequence (P08913 whole entry): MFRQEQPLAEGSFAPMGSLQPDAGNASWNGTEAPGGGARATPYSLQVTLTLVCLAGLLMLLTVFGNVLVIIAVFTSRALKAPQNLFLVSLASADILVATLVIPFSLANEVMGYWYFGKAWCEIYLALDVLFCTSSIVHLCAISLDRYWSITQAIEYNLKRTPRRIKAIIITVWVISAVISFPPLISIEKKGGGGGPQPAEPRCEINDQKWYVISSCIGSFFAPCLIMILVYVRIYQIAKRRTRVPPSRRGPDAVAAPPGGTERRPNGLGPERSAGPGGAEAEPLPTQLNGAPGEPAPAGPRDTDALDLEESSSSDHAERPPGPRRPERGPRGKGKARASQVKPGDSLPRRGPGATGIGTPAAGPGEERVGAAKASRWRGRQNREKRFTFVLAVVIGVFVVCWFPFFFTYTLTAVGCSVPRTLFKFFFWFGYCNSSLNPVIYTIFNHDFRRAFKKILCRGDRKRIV
# Method in brief: (§1)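 Functional agonist response measured by Cytosensor microphysiometry in CHO cells expressing α2A (CHO-C10) or rat α2B (CHO-RNG) adrenoceptor.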
# [4] = target: T4, Alpha-2B adrenergic receptor (Rattus norvegicus) (UniProt P19328); assay: Intrinsic activity relative to Norepinephrine at Alpha-2B adrenergic receptor from CHO-RNG cells; format: cell-based; method in brief: as §1
# T4 sequence (whole entry): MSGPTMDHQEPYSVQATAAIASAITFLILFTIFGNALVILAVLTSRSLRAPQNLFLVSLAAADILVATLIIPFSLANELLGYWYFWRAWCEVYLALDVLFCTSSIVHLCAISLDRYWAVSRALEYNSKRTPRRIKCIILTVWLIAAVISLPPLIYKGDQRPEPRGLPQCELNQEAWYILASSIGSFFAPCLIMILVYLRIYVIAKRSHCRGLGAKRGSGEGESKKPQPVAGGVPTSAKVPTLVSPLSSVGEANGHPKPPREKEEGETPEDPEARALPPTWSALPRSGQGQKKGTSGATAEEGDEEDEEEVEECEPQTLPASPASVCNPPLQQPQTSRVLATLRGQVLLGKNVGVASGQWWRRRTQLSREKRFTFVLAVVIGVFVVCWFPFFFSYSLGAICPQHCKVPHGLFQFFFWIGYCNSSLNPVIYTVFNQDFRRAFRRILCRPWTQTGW
# [5] = target: T5, Alpha-2B adrenergic receptor (Rattus norvegicus, UniProt P19328); assay: Effective Concentration at Alpha-2B adrenergic receptor from CHO-RNG cells; format: functional, cell-based; method in brief: as §1
# T5 sequence (P19328 whole entry): T4 sequence (whole entry)
# [6] = target: T6, Alpha-2C adrenergic receptor (Homo sapiens) (UniProt P18825); conditions: CHO-C4
# T6 sequence (whole entry): T1 sequence (P18825 whole entry)
# [7] = target: T7, Alpha-2A adrenergic receptor (Homo sapiens) (UniProt P08913); assay: Intrinsic activity relative to Norepinephrine at Alpha-2A adrenergic receptor from CHO-C10 cells; format: cell-based; method in brief: as §1
# T7 sequence (whole entry): T3 sequence (P08913 whole entry)
# [8] = target: T1, Alpha-2C adrenergic receptor; assay: Displacement of rauwolscine from human Alpha-2C adrenergic receptor expressed in CHO cells; format: cell-based
# Method in brief: (§2)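 Membranes of CHO cells expressing human α2A (CHO-C10), human α2C (CHO-C4) or rat α2B (CHO-RNG) receptor; competition against radiolabeled rauwolscine; affinity constants by nonlinear least-squares curve fitting; at least three separate determinations.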
# [9] = target: T5, Alpha-2B adrenergic receptor; assay: Displacement of rauwolscine from rat Alpha-2B adrenergic receptor expressed in CHO cells; format: cell-based; method in brief: as §2
# [10] = target: T3, Alpha-2A adrenergic receptor; assay: Displacement of rauwolscine from human Alpha-2A adrenergic receptor expressed in CHO cells; format: cell-based; method in brief: as §2
SMILES,EC50 [1] [nM],Ki [2] [nM],EC50 [3] [nM],IA [4],EC50 [5] [nM],IA [6],IA [7],Ki [8] [nM],Ki [9] [nM],Ki [10] [nM]
COc1c(C(C)(C)C)cc(C)c(Nc2ncc[nH]2)c1C,> 5000,4200,> 5000,0.65,1100,–,–,–,–,–
Brc1c(NC2=NCCN2)ccc2nccnc12 [BRIMONIDINE],–,1800,–,0.89,–,0.82,0.91,–,–,–
c1c[nH]c(Nc2ccc3[nH]cnc3c2)n1,–,24000,–,–,–,–,–,400,640,76
Brc1ccccc1Nc1ncc[nH]1,–,11000,–,–,–,–,–,–,1500,210
Clc1cccc(Cl)c1Nc1ncc[nH]1,–,6000,–,–,–,–,–,1100,–,–
COc1ccc(Nc2ncc[nH]2)c(C)c1OC,–,6600,–,–,–,–,–,1500,2500,130
COc1ccc(Nc2ncc[nH]2)c(C)c1,–,8400,–,–,–,–,–,–,–,–
Cc1c(Nc2ncc[nH]2)ccc2nccnc12,–,> 28000,–,–,–,–,–,340,1200,–
COc1cc(C)c(Nc2ncc[nH]2)cc1C(C)(C)C,–,16000,–,–,–,–,–,290,380,39
Cc1c(Nc2ncc[nH]2)ccc2c1NCCO2,110,16000,124,0.88,470,0.64,0.49,–,421,6
c1c[nH]c(Nc2ccc3nccnc3c2)n1,–,> 100000,–,–,–,–,–,8800,9300,3100
Brc1c(Nc2ncc[nH]2)ccc2nccnc12,–,> 100000,–,–,–,–,–,> 10000,> 10000,–
Cc1c(Nc2ncc[nH]2)ccc2c1OCCO2,6.6,2100,8.7,1,41,0.5,0.89,–,–,–
